Activity calls are given as the source filed them. No rule for the calls is given here.

The experiment deals with Metabotropic glutamate receptor 4 (Rattus norvegicus) (UniProt P31423). Briefly: glutamate potency shift at rat mGlu4 – cell-based, CHO, Gqi5, Fluo4 calcium, selectivity assay for mGlu5 silent allosteric modulator project (AID 652204). The conditions noted are these: CHO rmGlu4/Gqi5, Fluo4 calcium mobilization, glutamate CRC. In a few lines: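 Test system: CHO cells expressing rat mGlu4 together with Gqi5. Also added: glutamate 9-point series up to 1 mM. Technique: Fluo4 calcium-dye fluorescence. Timing: 37 °C 60-min dye-loading, compound 20 s, glutamate 80 s.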
Sequence of Metabotropic glutamate receptor 4 (Rattus norvegicus) (P31423 whole entry, looked up): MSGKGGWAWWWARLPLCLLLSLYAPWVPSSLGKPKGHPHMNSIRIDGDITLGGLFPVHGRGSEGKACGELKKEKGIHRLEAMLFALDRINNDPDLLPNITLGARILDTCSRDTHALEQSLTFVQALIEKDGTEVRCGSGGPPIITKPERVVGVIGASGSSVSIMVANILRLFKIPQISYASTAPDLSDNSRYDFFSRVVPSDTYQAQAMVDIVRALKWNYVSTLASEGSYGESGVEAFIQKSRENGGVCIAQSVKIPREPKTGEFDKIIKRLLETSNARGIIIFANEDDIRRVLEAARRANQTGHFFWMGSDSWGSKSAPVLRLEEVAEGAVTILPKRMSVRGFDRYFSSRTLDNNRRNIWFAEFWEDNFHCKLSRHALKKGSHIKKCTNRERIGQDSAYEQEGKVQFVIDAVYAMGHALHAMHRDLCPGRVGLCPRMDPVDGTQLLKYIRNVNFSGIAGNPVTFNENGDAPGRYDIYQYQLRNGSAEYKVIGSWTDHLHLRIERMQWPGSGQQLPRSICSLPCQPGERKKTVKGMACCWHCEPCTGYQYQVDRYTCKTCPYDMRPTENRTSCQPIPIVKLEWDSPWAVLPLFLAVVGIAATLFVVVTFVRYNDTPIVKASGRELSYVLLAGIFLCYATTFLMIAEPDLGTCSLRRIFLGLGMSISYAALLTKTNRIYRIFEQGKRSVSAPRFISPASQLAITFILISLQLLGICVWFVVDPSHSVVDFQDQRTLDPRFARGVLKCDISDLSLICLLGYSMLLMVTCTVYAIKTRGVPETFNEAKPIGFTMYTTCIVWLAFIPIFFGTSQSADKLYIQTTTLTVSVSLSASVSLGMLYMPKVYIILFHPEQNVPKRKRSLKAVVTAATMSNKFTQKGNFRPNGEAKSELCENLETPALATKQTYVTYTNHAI
For orientation: Calcium flux is commonly read through the fluorescence of an indicator in the cells.

Consider `O=C(c1ccc(C#Cc2cccc(F)c2)cn1)N1CC2CC2C1` (configuration not stated), for which the “glutamate EC50 in presence of 10 uM compound” value was “inactive”. Besides, the fold shift (measured here: glutamate EC50 fold shift, at 10 µM) worked out at 1.23.

Values taken from PubChem BioAssay AID652204 (Vanderbilt Specialized Chemistry Center, 2013).
